This is an account of results in PMC4589464 (Hepatology (Baltimore, Md.), 2015).

“Also recorded” adds a separate entry of the source. Read-outs that look alike come from different tables or passages of the source. Some results are limits rather than exact numbers.

For one data set, the system named is HBVADV-R^A181T/N236T. Description: Southern blot assay, Huh-7 cells transfected with ADV-resistant HBV plasmid. The class given is cell-based. The following applies: Hepatitis B virus, Huh-7, read-out: IC50 against HBVADV-R^A181T/N236T. The method in brief: (§1)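 Huh-7 cells were transfected with the HBV variant-containing plasmid and cultured with a range of test compound concentrations. Core-associated HBV DNA was extracted and detected by Southern blot hybridization. IC50 was calculated from the change in signal density, generally averaged over two experiments. The fold change was taken relative to the IC50 against wild-type HBV plasmid.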

A short description of data set [1]: Cytotoxicity in MT-4 cells. Format: cell-based. The conditions noted are these: human.
Data set [2] has as its system HBVETV-R^L180M/S202G/M204V. Description: Southern blot assay, Huh-7 cells transfected with ETV-resistant HBV plasmid. The class given is cell-based. The conditions noted are these: Hepatitis B virus, Huh-7, read-out: IC50 against HBVETV-R^L180M/S202G/M204V. The method in brief:
as §1

Another data set is described as follows: in vitro. The class given is cell-based. The following applies: human.
The subject of data set [3] is HBV.
Data set [4] relates to HBV^WT. The following applies: read-out: IC50 against HBV^WT; Southern blotting assay; cited from earlier work.
In data set [5] the test system is HBV. As to the kind of experiment: microbe, parasite or virus in culture. The conditions noted are these: Hepatitis B virus, HepG2 2.2.15, 288 h, read-out: IC50 against Anti-HBV.
Data set [6] relates to HIV-1NL4-3.
In a further data set the test system is HIV-2 strains. Description: Activity against HIV-2 strains. The conditions noted are these: Table S1. The class given is cell-based.
Data set [7] can be described thus: Serum human albumin and body weight monitoring of treated HBV-infected mice. Format: in vivo. The following applies: 0.02 mg/kg/day; for serum human albumin (h-albumin) levels: HBV^WT-infected mice; for body weights: treated mice, 14 days.
For data set [8], the system named is HBVETV-R^L180M/S202G/M204V. As to the kind of experiment: HBVETV-R viremia in hu-liver-chimeric-uPA+/+/SCID+/+ mice. The class given is in vivo. The conditions noted are these: for effect on HBVETV-R^L180M/S202G/M204V viremia: 0.02 mg/kg/day oral once daily; for effect on HBVETV-R^L180M/S202G/M204V viremia / greatest magnitude of viremia reduction: 14 days; for greatest magnitude of viremia reduction: HBVETV-R-infected mice, 0.02 mg/kg/day oral, average of two mice; for difference in viremia reduction magnitude between HBV^WT and HBVETV-R^L180M/S202G/M204V: mouse model. The method in brief:
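Human-liver-chimeric uPA+/+/SCID+/+ mice (SCID, uPA-transgenic, liver partly repopulated with human hepatocytes) were inoculated with the HBV variant. Dosing began 8 weeks later, once daily at 0.02 mg/kg/day for 14 days. Serum viremia was followed as log10 copies/ml change from baseline, along with serum human albumin and body weight per mouse. Livers were examined histologically at the end of dosing.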

Data set [9] has as its system HBV^WT. As to the kind of experiment: HBV^WT viremia in hu-liver-chimeric-uPA+/+/SCID+/+ mice. Format: in vivo. The following applies: 0.02 mg/kg/day oral, 14 days; for greatest magnitude of serum HBV-DNA level reduction: HBV^WT-infected mice.
For data set [10], the system named is HBV^WT. Description: Southern blot assay, Huh-7 cells transfected with pHBV^WT. The class given is cell-based. The conditions noted are these: Hepatitis B virus.
A further data set has as its system HepG2 cells. Format: cell-based. The conditions noted are these: up to 100 μM; for mtDNA synthesis / mtDNA levels / L-lactate levels in culture medium: 12 days culture; for mtDNA synthesis / mtDNA levels: real-time mtDNA-PCR; for viable cell numbers (MTT assay): day 5 of culture. For orientation: Formazan colour is commonly taken as a measure of viable cells.
Data set [11] is classed as in vivo. The conditions noted are these: hu-liver-chimeric mice, 14-day administration.
For data set [12] the following is noted: intraperitoneal administration 20 mg/kg; cited from earlier work.
A further data set deals with HIV-1. The conditions noted are these: read-out: in vitro anti-HIV-1 IC90 concentration; cited from earlier work.
The conditions of data set [13]: cited from earlier work.
Data set [14] concerns HIV-1NL4-3. Description: microbe, parasite or virus in culture. The conditions noted are these: Human immunodeficiency virus 1, MT4, read-out: IC50 against Anti-HIV-1.
[15] abbreviates: Huh-7, read-out: IC50 against HBV^WT.
Where [16] appears, read: Huh-7, read-out: IC50 against HBV^WT (Southern blot).

Consider `CC(C)(C)C(=O)OCOP(=O)(COCCn1cnc2c(N)ncnc21)OCOC(=O)C(C)(C)C` [ADV, adefovir dipivoxil], for which the IC50 is 39.5 ± 13.3 µM with HBVADV-R^A181T/N236T, 36.4 ± 23.5 µM in data set [2], 7.7 µM in the data set on HBV^WT [4] and 0.2 ± 0.08 µM with HBV [5]. In addition, the CC50 (as a rule, the concentration that lowers cell viability or growth by half) was 5.1 ± 1 µM in data set [1] and greater than 100 µM in the data set “in vitro”. Also, the “S.I. with Anti-HBV (CC50/IC50)” value in the data set with HBV [3] (HepG2 2.2.15 cells) is given as greater than 500. In addition, the “S.I. with Anti-HIV-1 (CC50/IC50)” value in the data set with HIV-1NL4-3 [6] (MT-4 cells) was found to be 21.

For the compound `N#C[C@]1(CO)O[C@@H](n2cnc3c(N)nc(N)nc32)C[C@@H]1O` [CAdA, 4′-C-cyano-2-amino-2′-deoxyadenosine], the “activity against HIV-2 strains” value in the data set on HIV-2 strains is listed as “potent activity against HIV-2 strains”. Also, the IC50 with HBVADV-R^A181T/N236T is 0.09 ± 0.07 µM. For the same compound, it took 3.5 ± 1.2 µM to reach half-maximal cytotoxicity in [1] (CC50). Also, in [2], the IC50 was found to be 0.07 ± 0.01 µM. In “in vitro”, this compound yielded a CC50 of 3.8 ± 1 µM. In addition, the “S.I. with Anti-HBV (CC50/IC50)” value with HBV [3] (HepG2 2.2.15 cells) is 9,500. In data set [7], the “serum human albumin (h-albumin) levels” value is listed as “moderately decreased h-albumin levels” and the body weights result is listed as “no significant difference in body weights”. Also, in data set [8], the “effect on HBVETV-R^L180M/S202G/M204V viremia” value is reported as “significant level of viremia reduction by day 7”; the “greatest magnitude of viremia reduction” value is -1.4 log10 copies/ml; the “difference in viremia reduction magnitude between HBV^WT and HBVETV-R^L180M/S202G/M204V” value is reported as 30 fold. In the data set on HBV^WT [9], the “effect on HBV^WT viremia” value is listed as “significantly blocked the replication of HBV” and the “greatest magnitude of serum HBV-DNA level reduction” value is reported as -2.9 log10 copies/ml. In addition, the IC50 with HBV [5] came out at 0.0004 ± 0.0002 µM. In addition, the IC50 in the data set with HBV^WT [10] (setting [15]) was 0.007 ± 0.01 µM. Moreover, the IC50 in the data set with HBV^WT [10] (setting [16]) stood at 0.0072 µM. In the data set on HepG2 cells, the “mtDNA synthesis / mtDNA levels” value is “significantly lowered the levels of mtDNA”; the “L-lactate levels in culture medium” value is “severely lowered the levels of L-lactate and viable cell numbers”; the “viable cell numbers (MTT assay)” value was “severely lowered the levels of L-lactate and viable cell numbers”. Also, the “S.I. with Anti-HIV-1 (CC50/IC50)” value with HIV-1NL4-3 [6] (MT-4 cells) is 8,750.

`N#C[C@]1(CO)O[C@@H](n2cnc3c(=O)[nH]c(N)nc32)C[C@@H]1O` [CdG, 4′-C-cyano-2′-deoxyguanosine]: in the data set with HIV-2 strains, the “activity against HIV-2 strains” value is “potent activity against HIV-2 strains”. In addition, the IC50 in the data set with HBVADV-R^A181T/N236T was found to be 0.04 ± 0.02 µM. Besides, the CC50 in [1] came to 2.8 ± 0.9 µM. In [2], the IC50 was determined as 0.04 ± 0.03 µM. In “in vitro”, this compound registered a CC50 of 3.2 ± 0.7 µM. Also, the “S.I. with Anti-HBV (CC50/IC50)” value in the data set on HBV [3] (HepG2 2.2.15 cells) is recorded as 8,000. Moreover, in data set [7], the “serum human albumin (h-albumin) levels” value is recorded as “moderately decreased h-albumin levels” and the body weights result is recorded as “no significant difference in body weights”. Further, in data set [8], the “effect on HBVETV-R^L180M/S202G/M204V viremia” value is reported as “significant level of viremia reduction by day 7”; the “greatest magnitude of viremia reduction” value is given as -1.2 log10 copies/ml; the “difference in viremia reduction magnitude between HBV^WT and HBVETV-R^L180M/S202G/M204V” value was determined as 30 fold. Further, in the data set with HBV^WT [9], the “effect on HBV^WT viremia” value is given as “significantly blocked the replication of HBV” and the “greatest magnitude of serum HBV-DNA level reduction” value is listed as -2.7 log10 copies/ml. Further, the IC50 in the data set on HBV [5] was 0.0004 ± 0.0001 µM. In data set [11], the liver toxicity result was “no significant liver toxicity or general toxicity”. The IC50 in the data set with HBV^WT [10] (setting [15]) turned out to be 0.01 ± 0.002 µM. The IC50 in the data set on HBV^WT [10] (setting [16]) is 0.0098 µM. Besides, in the data set on HepG2 cells, the “mtDNA synthesis / mtDNA levels” value was “significantly lowered the levels of mtDNA”; the “L-lactate levels in culture medium” value is “severely lowered the levels of L-lactate and viable cell numbers”; the “viable cell numbers (MTT assay)” value was “severely lowered the levels of L-lactate and viable cell numbers”. The “S.I. with Anti-HIV-1 (CC50/IC50)” value with HIV-1NL4-3 [6] (MT-4 cells) was 7,000.

Consider `C#C[C@]1(CO)O[C@@H](n2cnc3c(N)nc(F)nc32)C[C@@H]1O` [EFdA, 4′-ethynyl-2-fluoro-2′-deoxyadenosine], for which, in data set [12], the maximal concentration is 4 µg/mL and the “time of maximal concentration” value is 30 min. The compound also yielded a half-maximal cytotoxic concentration (CC50) in data set [1] of 19.2 ± 5.9 µM. The same compound registered a CC50 in the data set “in vitro” greater than 100 µM. In addition, the “S.I. with Anti-HBV (CC50/IC50)” value in the data set with HBV [3] (HepG2 2.2.15 cells) is listed as greater than 630. The IC50 in the data set with HBV [5] was 0.16 ± 0.03 µM. Besides, in the data set with HIV-1NL4-3 [6] (MT-4 cells), the “S.I. with Anti-HIV-1 (CC50/IC50)” value is 64,000. In addition, the IC90 in the data set on HIV-1 is roughly 0.005 µM.

For `C#C[C@]1(COP(=O)(O)OP(=O)(O)OP(=O)(O)O)O[C@@H](n2cnc3c(N)nc(F)nc32)C[C@@H]1O` [EFdA-TP], the half-life (in general, the time needed for the level to fall by half in the phase considered) in data set [13] was no less than 17 h.

Regarding `C=C1[C@H](CO)[C@@H](O)C[C@@H]1n1cnc2c(=O)[nH]c(N)nc21` [ETV, entecavir], the IC50 in the data set on HBVADV-R^A181T/N236T is 0.18 µM; in data set [2], greater than 1 µM; in the data set with HBV [5] it was 0.0007 ± 0.0002 µM; in the data set with HBV^WT [10] (setting [15]), 0.014 ± 0.008 µM; in the data set on HBV^WT [10] (setting [16]), 0.0141 µM. Also, the CC50 in data set [1] is 39.1 ± 8.7 µM; in the data set “in vitro”, greater than 100 µM. For the same compound, the “S.I. with Anti-HBV (CC50/IC50)” value in the data set with HBV [3] (HepG2 2.2.15 cells) is > 140,000. The “number of HBV copies in HepG2 2.2.15 cells” value in the data set with HBV [3] (at 100 nM, 12-day culture, cells alone 9.0 × 10^5 copies/well) is ~ 0.9 × 10^5 copies/well. Moreover, in data set [7], the “serum human albumin (h-albumin) levels” value is “comparable decrease of h-albumin levels”. Further, the body weights result in data set [7] was “no significant difference in body weights”. The “effect on HBVETV-R^L180M/S202G/M204V viremia” value in [8] is recorded as “completely failed to reduce; also recorded: essentially no reduction”. The “effect on HBV^WT viremia” value with HBV^WT [9] is “viremia levels significantly went down”. Further, the “mtDNA synthesis / mtDNA levels” value in the data set with HepG2 cells is recorded as “no reduction of mtDNA synthesis was observed”. The “L-lactate levels in culture medium” value with HepG2 cells was “no L-lactate level changes were identified”. Moreover, the “viable cell numbers (MTT assay)” value with HepG2 cells was “slight and moderate decreases in the cell viability”. Further, the “S.I. with Anti-HIV-1 (CC50/IC50)” value with HIV-1NL4-3 [6] (MT-4 cells) worked out at 38.

On to `Nc1nc(=O)n([C@@H]2CS[C@H](CO)O2)cc1F` [FTC, emtricitabine], for which the CC50 (in [1]; in the data set “in vitro”) was greater than 100 µM in each case. Also, in the data set with HBV [3], the “S.I. with Anti-HBV (CC50/IC50)” value was > 5,000. Further, the IC50 in the data set with HIV-1NL4-3 [14] stood at 0.23 ± 0.1 µM; in the data set on HBV [5], 0.02 ± 0.01 µM. Besides, the “S.I. with Anti-HIV-1 (CC50/IC50)” value in the data set with HIV-1NL4-3 [6] is listed as greater than 430.
